Assay results as given in ChEMBL document CHEMBL1944598, “First synthesis and anticancer activity of novel naphthoquinone amides” (Eur J Med Chem, 2012).
Active and inactive are the calls of the source. The rule behind the calls is not given here.

Experiments:
MCF7 = assay: Cytotoxicity against human MCF7 cells after 3 days by resazurin microplate assay; type: functional, cell-based
In short: (§1)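 Log-phase cells seeded at 7×10^4 cells/mL (KB) or 9×10^4 cells/mL (MCF-7) onto compounds in 0.5% DMSO. Incubated 3 days at 37 °C, 5% CO₂, then resazurin added for 4 h. Fluorescence read at ex 530/em 590 nm. IC50 by curve fit from 6 two-fold serial dilutions. Doxorubicin positive, 0.5% DMSO negative control. Mean of three replicates ± SD.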

NCI-H187 = assay: Cytotoxicity against human NCI-H187 cells after 5 days by resazurin microplate assay; type: functional, cell-based; conditions: NCI-H187, 120 h
In short: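 Log-phase NCI-H187 cells diluted to 9×10^4 cells/mL and seeded onto compounds in 0.5% DMSO. After 5 days at 37 °C, 5% CO₂, resazurin added for 4 h. Fluorescence read at ex 530/em 590 nm. IC50 fitted from 6 two-fold serial dilutions. Doxorubicin and 0.5% DMSO controls. Mean of three replicates ± SD.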

Vero = assay: Cytotoxicity against african green monkey Vero cells expressing GFP after 4 days by fluorescence assay; type: cell-based; conditions: Chlorocebus sabaeus, 96 h
In short: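 Vero (African green monkey kidney) cells stably transfected with pEGFP-N1, kept in MEM with 10% heat-inactivated FBS, 2 mM L-glutamine, 1 mM pyruvate, geneticin. Cells seeded at 3.3 × 10⁴ cells/mL onto compounds diluted in 0.5% DMSO, 4 days at 37 °C, 5% CO₂. Bottom-read fluorescence (ex 485/em 535 nm), day-0 background subtracted. IC50 by curve fit from 6 two-fold dilutions.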

KB = assay: Cytotoxicity against human KB cells after 3 days by resazurin microplate assay; type: functional, cell-based; in short: as §1
[1] = molecular target: DNA topoisomerase 2-alpha (Homo sapiens) (UniProt P11388); assay: Inhibition of human topoisomerase 2alpha-mediated decatenation of kinetoplast DNA at 10 uM after 1 hr using ethidium bromide by agarose gel electrophoresis analysis relative to doxorubicin
In short: (§2)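 Doxorubicin as positive control. Stopped with Sarkosyl loading dye. Run on 1% agarose in 0.5x TBE with ethidium bromide at 50 V, imaged under UV. Decatenated and linearized kDNA used as markers.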

[2] = molecular target: DNA topoisomerase 2-alpha (Homo sapiens) (UniProt P11388); assay: Inhibition of human topoisomerase 2alpha-mediated decatenation of kinetoplast DNA at 50 uM after 1 hr using ethidium bromide by agarose gel electrophoresis analysis; in short: as §2
[3] = molecular target: DNA topoisomerase 2-alpha (Homo sapiens) (UniProt P11388); assay: Inhibition of human topoisomerase 2alpha-mediated decatenation of kinetoplast DNA at 20 uM after 1 hr using ethidium bromide by agarose gel electrophoresis analysis; in short: as §2
[4] = Homo sapiens, MCF7, 72 h, read-out: IC50
[5] = Homo sapiens, KB, 72 h, read-out: IC50

Chain of DNA topoisomerase 2-alpha (Homo sapiens) (P11388 whole entry): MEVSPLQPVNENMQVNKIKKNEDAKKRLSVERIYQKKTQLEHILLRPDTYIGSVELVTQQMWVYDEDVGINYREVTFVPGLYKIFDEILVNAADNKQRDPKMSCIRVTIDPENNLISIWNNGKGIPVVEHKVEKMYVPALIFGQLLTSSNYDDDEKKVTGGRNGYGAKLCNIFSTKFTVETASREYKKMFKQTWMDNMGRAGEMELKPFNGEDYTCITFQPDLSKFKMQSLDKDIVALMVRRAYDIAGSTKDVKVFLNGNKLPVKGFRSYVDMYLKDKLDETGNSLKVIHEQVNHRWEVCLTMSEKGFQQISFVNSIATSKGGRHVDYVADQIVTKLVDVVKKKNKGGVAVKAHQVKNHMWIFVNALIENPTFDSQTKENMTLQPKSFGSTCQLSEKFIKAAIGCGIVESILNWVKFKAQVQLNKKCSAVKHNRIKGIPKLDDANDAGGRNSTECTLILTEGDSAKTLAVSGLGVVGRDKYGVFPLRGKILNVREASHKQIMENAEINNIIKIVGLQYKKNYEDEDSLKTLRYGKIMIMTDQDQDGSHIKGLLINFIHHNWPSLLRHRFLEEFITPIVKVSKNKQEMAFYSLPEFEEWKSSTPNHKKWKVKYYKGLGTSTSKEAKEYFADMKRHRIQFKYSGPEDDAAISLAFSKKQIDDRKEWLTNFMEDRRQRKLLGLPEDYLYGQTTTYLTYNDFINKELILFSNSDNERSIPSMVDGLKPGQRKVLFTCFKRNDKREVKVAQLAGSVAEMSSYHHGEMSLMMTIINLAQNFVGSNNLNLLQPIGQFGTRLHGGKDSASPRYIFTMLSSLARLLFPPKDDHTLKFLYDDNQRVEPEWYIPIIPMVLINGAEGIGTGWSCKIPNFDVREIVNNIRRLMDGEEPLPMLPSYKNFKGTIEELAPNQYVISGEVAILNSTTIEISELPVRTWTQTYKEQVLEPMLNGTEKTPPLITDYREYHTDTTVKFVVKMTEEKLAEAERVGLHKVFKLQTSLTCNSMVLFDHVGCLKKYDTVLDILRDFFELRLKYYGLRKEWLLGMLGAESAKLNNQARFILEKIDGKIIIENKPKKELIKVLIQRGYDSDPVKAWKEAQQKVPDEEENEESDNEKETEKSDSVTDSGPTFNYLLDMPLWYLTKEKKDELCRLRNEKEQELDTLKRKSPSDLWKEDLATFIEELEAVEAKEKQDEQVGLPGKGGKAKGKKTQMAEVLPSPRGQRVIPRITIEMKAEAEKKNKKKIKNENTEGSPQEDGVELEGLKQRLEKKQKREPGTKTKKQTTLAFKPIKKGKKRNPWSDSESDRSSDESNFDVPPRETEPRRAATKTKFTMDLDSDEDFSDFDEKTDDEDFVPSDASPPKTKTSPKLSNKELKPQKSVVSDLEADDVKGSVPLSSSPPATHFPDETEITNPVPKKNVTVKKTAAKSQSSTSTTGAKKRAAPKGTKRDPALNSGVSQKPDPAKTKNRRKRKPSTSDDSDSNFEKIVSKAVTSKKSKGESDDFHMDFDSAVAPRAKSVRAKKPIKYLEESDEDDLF

inhibition [1]	inhibition [2]	inhibition [3]	SMILES	IC50 (MCF7; [4]) [µM]	IC50 (NCI-H187) [µM]	IC50 (Vero) [µM]	IC50 (KB; [5]) [µM]	IC50 (MCF7; mcf7)	IC50 (KB; kb)
–	–	–	COc1ccccc1C(=O)NCC(C)(C)CC1=C(O)C(=O)c2ccccc2C1=O	111	42.9	31.2	26.3	–	–
–	–	–	COC1=C(CC(C)(C)CNC(=O)c2cc(OC)c3ccccc3c2OC)C(=O)c2ccccc2C1=O	–	19.6	30.1	41.2	Not Active	–
–	–	–	COC1=C(CC(C)(C)CNC(=O)c2ccc3ccccc3c2OC)C(=O)c2ccccc2C1=O	95.7	53.2	60.6	64.1	–	–
–	–	–	COc1c(C(=O)NCC(C)(C)CC2=C(O)C(=O)c3ccccc3C2=O)ccc2ccccc12	39.8	37	47.3	66.9	–	–
–	–	–	COC1=C(CC(C)(C)CNC(=O)c2cc(OC)ccc2OC)C(=O)c2ccccc2C1=O	57.9	74.3	36.2	34.3	–	–
–	–	–	COc1cccc2c1C(=O)c1c(O)c3c(c(O)c1C2=O)C[C@@](O)(C(=O)CO)C[C@@H]3O[C@H]1C[C@H](N)[C@H](O)[C@H](C)O1 [DOXORUBICIN]	–	0.16	28.8	0.9	–	–
inactive	Active	–	COc1cc(C(=O)NCC(C)(C)CC2=C(O)C(=O)c3ccccc3C2=O)c(OC)c2ccccc12	–	19.8	17.7	47	Not Active	–
–	–	–	COC1=C(CC(C)(C)CNC(=O)c2ccccc2OC)C(=O)c2ccccc2C1=O	70.7	34.7	27.3	33.2	–	–
–	–	–	COC1=C(CC(C)(C)CNC(=O)c2ccc3ccccc3c2)C(=O)c2ccccc2C1=O	52.5	25.7	36	34.1	–	–
inactive	Active	Active	COc1cc(C(=O)NCC(C)(C)CC2=C(O)C(=O)c3ccccc3C2=O)c(O)c2ccccc12	35.6	26	15.8	8.62	–	–
–	–	–	CC(C)(CNC(=O)c1ccccc1)CC1=C(O)C(=O)c2ccccc2C1=O	37.1	40.1	50.5	15.2	–	–
inactive	Active	–	CC(C)(CNC(=O)c1ccccc1O)CC1=C(O)C(=O)c2ccccc2C1=O	28.1	8.83	32.1	44.9	–	–
inactive	Active	Active	CC(C)(CNC(=O)c1ccc2ccccc2c1O)CC1=C(O)C(=O)c2ccccc2C1=O	79.5	14.4	93.7	26.9	–	–
–	–	–	COc1ccc(O)c(C(=O)NCC(C)(C)CC2=C(O)C(=O)c3ccccc3C2=O)c1	39.6	15	31.1	–	–	Not Active
inactive	Active	–	CC(C)(CNC(=O)c1ccc2ccccc2c1)CC1=C(O)C(=O)c2ccccc2C1=O	28.2	19.5	46.6	9	–	–
–	–	–	COC1=C(CC(C)(C)CNC(=O)c2ccccc2)C(=O)c2ccccc2C1=O	61.8	19.1	12.3	117	–	–
–	–	–	COc1ccc(OC)c(C(=O)NCC(C)(C)CC2=C(O)C(=O)c3ccccc3C2=O)c1	99.4	40.9	89.1	86.6	–	–
